# Tn7 DDE FP: inhibitors of Tn7 peptide binding to human fibrin DD(E). FP displacement of FITC-Tn7 peptide from fibrin DD(E); 0% = median of compound wells per plate. inhibition, % at 8.3 µM. hit rate 0.13% among 370,000. AID 720508;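 active = inhibition above the mean of compounds falling within the control limits plus 3 SD of them, cut at about 14% in these data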;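 also: 0% = plate median of compound wells and 100% = 10 µM Aha-Tn7 peptide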
#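 Assay system: human fibrin DD(E). Input: DD(E) 2 µM final. Medium: Tris buffer with calcium and detergent, pH 7.8. Compound dosing: single point at 8.3 µM. Timing: 10 min plus 3 h, room temperature. Technique: fluorescence polarization of the labelled Tn7 tracer. Read-out: percent inhibition. Replicates: singlicate testing.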
# aDG glyco up: increases alpha dystroglycan glycosylation. AID 624168. Pro5-aDG cells, alpha-DG glycosylation AlphaScreen (IIH6); 0% Pro5, 100% B10-LARGE cell signal. activation, % at 10 µM. hit rate 0.22% among 360,000;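 active = activation of at least 8% versus controls, or a plate z-score of at least 8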;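 also: Pro5 are CHO cells carrying HIG-tagged alpha-DG that lacks glycosylation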
# NRP1-CendR mod: modulators of CendR peptide binding to human neuropilin-1 | O14786 | FAM-RPARPAR peptide binding to NRP-1, fluorescence polarization | hit rate 0.85% among 360,000 | inhibition, % at 25 µM | AID 602438;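 active = inhibition or corrected inhibition above about 18%, plus a signal ratio from 0.5 to 1.5, limit read from the data, passing the limit was not always enough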
# Target sequence (O14786 whole entry, looked up): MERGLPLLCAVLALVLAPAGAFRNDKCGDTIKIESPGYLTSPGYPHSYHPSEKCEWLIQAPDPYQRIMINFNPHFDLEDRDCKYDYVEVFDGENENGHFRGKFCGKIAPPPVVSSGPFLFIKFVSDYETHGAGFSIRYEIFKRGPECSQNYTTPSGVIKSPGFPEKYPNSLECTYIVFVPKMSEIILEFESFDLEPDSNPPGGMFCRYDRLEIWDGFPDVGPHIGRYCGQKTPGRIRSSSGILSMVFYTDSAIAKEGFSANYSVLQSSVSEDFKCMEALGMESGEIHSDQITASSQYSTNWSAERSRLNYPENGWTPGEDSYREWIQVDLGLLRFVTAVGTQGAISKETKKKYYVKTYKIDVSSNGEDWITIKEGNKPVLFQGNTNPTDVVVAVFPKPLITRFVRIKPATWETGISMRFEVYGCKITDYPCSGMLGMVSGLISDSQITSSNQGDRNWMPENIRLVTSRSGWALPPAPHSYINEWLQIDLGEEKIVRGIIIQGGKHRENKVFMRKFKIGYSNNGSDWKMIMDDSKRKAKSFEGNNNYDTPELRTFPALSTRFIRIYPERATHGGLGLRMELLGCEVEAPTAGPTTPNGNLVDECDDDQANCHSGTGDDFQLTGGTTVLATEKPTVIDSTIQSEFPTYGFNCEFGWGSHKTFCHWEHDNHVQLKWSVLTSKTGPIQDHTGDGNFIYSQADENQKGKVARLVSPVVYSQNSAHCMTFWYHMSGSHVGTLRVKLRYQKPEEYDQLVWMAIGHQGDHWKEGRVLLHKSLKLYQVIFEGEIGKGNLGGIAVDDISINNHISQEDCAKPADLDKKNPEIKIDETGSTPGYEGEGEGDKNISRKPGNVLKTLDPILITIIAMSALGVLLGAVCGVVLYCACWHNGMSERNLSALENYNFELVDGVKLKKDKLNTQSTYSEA
# Tn6 DDE FP: inhibitors of Tn6 peptide binding to human fibrin DD(E). P02675. Fibrin DD(E) TRITC-Tn6 fluorescence polarization displacement. inhibition, % at 8.3 µM. hit rate 0.21% among 370,000;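 active = inhibition above a per-campaign cutoff: mean of compounds within control limits plus 3 SD, cut at about 15% in these data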;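 also: 0% = median of all compound wells on the plate and 100% = blocking peptide control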
# * = called active by the depositor; nt = no result given; + = active, no number. Rows were chosen to be rich in hits. Some 1.3% of all compounds tested hit in one or more screens of this group.
SMILES,Tn7 DDE FP,aDG glyco up,NRP1-CendR mod,Tn6 DDE FP
Cc1cc(C)cc(OCCCn2ccnc2)c1,-6.9,0.0,27.4*,-4.4
Cc1cc(Cl)ccc1NC(=O)COC(=O)c1c(C)noc1C,1.5,0.0,2.1,-0.2
CCOC(=O)c1csc(NC(=O)c2ccc3c(c2)OCCO3)n1,nt,-0.2,28.7*,nt
CCCNC(=O)C1(CC2CC(c3ccccc3)=NO2)CCN(C(=O)C2(C)CC2)CC1 (configuration not stated),2.1,0.1,-9.9,-3.1
CC1CN(C(=O)CSc2nnc(-c3cccs3)n2N)CC(C)O1 (configuration not stated),7.9,-0.1,2.7,5.2
Cc1cccc(NC(=O)C2CCN(c3nnc(-n4cccc4)s3)CC2)c1C,-4.0,nt,nt,-0.8
COC(=O)c1ccccc1NC(=O)Nc1ccc(Br)cn1,1.1,0.3,-8.9,-7.3
Cc1ccc(NC(=O)N2CCC(N(C)CCC(C)C)CC2)cc1F,1.5,nt,nt,1.4
O=C1CCC(NC(=O)Cc2ccccc2)C(=O)N1 (configuration not stated),-4.9,nt,nt,3.1
NC(=S)N=Nc1c(O)cc(O)c2[nH]c(=O)ccc12,-0.6,0.2,41.6*,-6.1
CCOc1ccc(S(=O)(=O)NCCC(=O)NCc2ccco2)cc1,3.1,0.0,3.6,-1.5
Cc1cccc(C(=O)NNC2=C(C(=O)C(F)(F)F)CCC2)c1O,4.0,0.3,58.2*,-6.1
COC(=O)c1cccc(OC[C@@H](O)CN2CCC(C(O)(c3ccccc3)c3ccccc3)CC2)c1,-1.9,nt,nt,4.9
Cc1cccc(CN[C@@H]2CC[C@@]34CCCN3C(=O)CCC[C@H]4C2)c1,-2.1,nt,nt,-3.9
COC(=O)[C@H](CC(C)C)N(CCCc1cn(CC2CCCCC2)nn1)S(=O)(=O)c1ccc(F)cc1Br,-4.8,nt,nt,-2.9
O=C1OC(c2ccc3ccccc3c2O)(c2ccc3ccccc3c2O)c2ccccc21,-2.5,0.0,25.6*,-8.8
COc1ccc(-c2nnc(SCC(=O)NN=C/C=C\c3ccco3)n2-c2ccc(OC)cc2)cc1,-2.6,nt,nt,-4.2
CC[C@@H](C)CN1C(=O)N[C@@H](CCc2ccccc2)C(C(C)=O)=C1C,1.8,-0.3,28.5*,-1.8
CC(C)(C)OC(=O)N1CCC(NC(=O)c2[nH]cnc2C(=O)Nc2cccc(Cl)c2)CC1,0.7,0.2,32.9*,-0.3
N#CCCN(C(=O)Nc1ccccc1)c1ccccc1,2.0,0.0,28.0*,-2.3
Cc1c(C)n(Cc2ccc(-c3ccccc3C(=O)O)cc2)c2ccc(C(=O)N[C@@H](C)c3ccc(Br)cc3)cc12,-5.2,nt,nt,-3.5
COc1ccc(F)cc1C1=CC(=O)C[C@H](c2ccc3c(c2)OCO3)C1,-0.1,0.0,25.3*,-6.6
C[C@H](CO)N1C[C@H](C)[C@@H](CN(C)C(=O)Nc2ccc3c(c2)OCO3)OCc2cn(nn2)CCCC1=O,11.4,nt,nt,4.6
CCOc1ccc(S(=O)(=O)N(C(=O)c2ccco2)c2cc3sc(=O)oc3c3ccccc23)cc1,2.9,11.1*,-21.2,-21.7
COc1ccc(C2=CC(=O)CCC2)cc1,-3.8,0.6,39.7*,-2.7
SMILES,Tn7 DDE FP,aDG glyco up,NRP1-CendR mod,Tn6 DDE FP
COc1ccccc1-c1cn(CC[C@H]2CC[C@@H](NS(=O)(=O)c3ccccc3C)[C@@H](CO)O2)nn1,-1.1,-0.3,-10.5,-4.0
CCc1cccc(CC)c1NC(=O)c1ccc(-n2cncn2)nc1,-0.8,0.6,10.1,3.7
CC(=O)Nc1cccc(-c2csc(NCc3ccccc3)n2)c1,-3.8,0.5,25.7*,-7.3
COCCN(C(=S)Nc1ccccc1C)C(C)c1cccs1 (configuration not stated),1.0,0.0,26.4*,-4.0
CCOC(=O)Nc1ccc2c(c1)[C@]1(CC(=O)N(CC(C)C)C1c1ccccc1)C(=O)N2C (some centres not stated),1.2,nt,nt,6.7
COc1cccc(C2NC(=S)NC(C)=C2C(C)=O)c1 (configuration not stated),-1.1,nt,nt,1.7
CCOC(=O)CN1C(=O)[C@]2(OCCC=C[C@H]2C)c2ccccc21,4.0,nt,nt,-2.6
COC(=O)c1ccc(NC(=S)NCCC2=CCCCC2)cc1,-0.5,0.3,-3.3,1.2
COc1cccc(CNC(=S)OC2CCC23CCC(c2ccccc2)CC3)c1 (configuration not stated),13.4,nt,nt,2.5
COC(=O)c1c(C)c2c(C)cc3ccccn3c-2c1C(=O)OC,5.3,0.3,35.0*,-2.3
COC(=O)C1=C(C)N(Cc2ccccc2C(F)(F)F)C(=NCc2ccc3c(c2)OCO3)NC1c1ccccc1C(F)(F)F (configuration not stated),-3.8,nt,nt,-5.7
Brc1ccc(N2O[C@H]3C=C[C@@H]2C3)nc1,-5.2,nt,nt,-0.9
O=c1[nH]c2ccc([N+](=O)[O-])cc2nc1/C=C(\O)c1ccccc1,4.4,-0.3,84.5*,5.6
O=C(NCCCN1CCCCCC1)C1CC(=O)N(CCc2ccccc2)C1 (configuration not stated),-0.4,0.8,22.7*,-1.2
COc1cccc(C2=CC(=O)CCC2)c1,-4.5,0.0,11.3,-1.9
COC(=O)C1N[C@@H]([C@@H](NC(=O)COc2ccccc2)C(=O)NC2CC2)SC1(C)C (some centres not stated),-1.8,0.0,31.1*,1.9
CCCC(=O)c1c[nH]c(C(=O)NCc2cccnc2)c1,4.5,-0.1,2.8,0.0
CC(=O)Nc1nnc(COc2ccc(Cl)cc2)s1,-8.1,0.3,-7.8,-1.5
CCc1ccccc1NC(=O)NC1CC2CCC(C1)N2Cc1ccco1 (configuration not stated),-8.5,0.7,19.7*,-10.5
Cc1ccc(OCC(=O)Nc2ccc(C)c(S(=O)(=O)N3CCCCCC3)c2)c([N+](=O)[O-])n1,7.0,1.7,31.6*,-0.3
CC1OC(OCC2OC(Oc3c(-c4ccc(O)cc4)oc4cc(O)cc(O)c4c3=O)C(O)C(O)C2O)C(O)C(O)C1O (configuration not stated),-1.2,0.3,21.6*,-1.7
O=C(c1cc2ccccn2n1)N1CCN(c2cccc(C(F)(F)F)c2)CC1,6.1,0.2,-0.6,4.5
COc1ccc(NS(=O)(=O)c2cc(NC(=O)CC(C)(C)C)ccc2N2CCCC2)cc1,-0.6,-0.1,-15.9,-4.0
O=c1[nH][nH]c2c1[C@H](c1ccc(Cl)cc1)O[C@H](C1CC1)C2,7.0,0.2,3.2,-3.8
O=C(OCc1cn(Cc2cccc(Cl)c2)nn1)N1CCOCC1,5.7,nt,nt,0.3
CCOc1cc(NC(=S)NC)c(OCC)cc1NC(=O)c1ccc(OC)cc1,7.5,-0.4,20.6*,-1.8
COc1cc2c(cc1OC)C(=O)CCS2,-4.1,-0.1,31.3*,6.4
CCOC(=O)c1cc(-c2ccccc2)nn1CCC#N,6.0,-0.1,3.6,10.8
